From ChEMBL document CHEMBL4732101, “Novel quinolone-based potent and selective HDAC6 inhibitors: Synthesis, molecular modeling studies and biological investigation” (Eur J Med Chem, 2021)
Calls of active or inactive are those of the source. The calls are words filed in the database; no cut-off is given here.

What was measured:
HCT-116 [1] = test: Cytotoxicity against human HCT-116 cells assessed as reduction in cell proliferation at 10 uM measured after 24 hrs by MTT assay relative to control; assay type: functional; design: scale not given: the % may be the effect or the level left
Method in brief: (§1)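 HCT-116 cells grown in DMEM with 10% FBS, 2 mM L-glutamine and antibiotics. 2.5×10^4 cells/well treated in triplicate at 50, 25, 10, 5 and 1 µM for 12, 24 or 48 h. Then MTT 0.5 mg/ml for 3 h, supernatant removed, formazan dissolved in isopropanol, absorbance read at 570 nm. IC50 derived from the concentration series.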

HCT-116 [2] = test: Induction of apoptosis in human HCT-116 cells assessed as increase in PARP cleavage at 10 uM measured after 24 hrs by Western blot analysis; assay type: functional, cell-based
Method in brief: (§2)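 HCT-116 or U937 cells treated at 10 µM for 12 and 24 h. […] Western blot used 40 µg total protein or 5 µg acid-extracted histone. Blots probed for cleaved PARP, acetylated tubulin, H3K9/14ac and Hsp90(AcLys294), normalized to GAPDH or H4. Compared with control cells by one-way ANOVA and Dunnett's test.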

HCT-116 [3] = test: Cytotoxicity against human HCT-116 cells assessed as reduction in cell viability measured after 24 hrs by MTT assay; assay type: functional, cell-based; settings: HCT-116, 24 h; method in brief: as §1
U-937 [4] = test: Induction of apoptosis in human U-937 cells assessed as increase in PARP cleavage at 10 uM measured after 24 hrs by Western blot analysis; assay type: functional, cell-based; method in brief: as §2
[5] = target: T1, Protein deacetylase HDAC6 (Homo sapiens) (UniProt Q9UBN7); test: Inhibition of HDAC6 in human U-937 cells assessed as increase in alpha-tubulin acetylation at 10 uM measured after 12 to 24 hrs by Western blot analysis relative to control; assay type: cell-based; settings: time 12-24 hrs; method in brief: as §2
T1 sequence (whole entry): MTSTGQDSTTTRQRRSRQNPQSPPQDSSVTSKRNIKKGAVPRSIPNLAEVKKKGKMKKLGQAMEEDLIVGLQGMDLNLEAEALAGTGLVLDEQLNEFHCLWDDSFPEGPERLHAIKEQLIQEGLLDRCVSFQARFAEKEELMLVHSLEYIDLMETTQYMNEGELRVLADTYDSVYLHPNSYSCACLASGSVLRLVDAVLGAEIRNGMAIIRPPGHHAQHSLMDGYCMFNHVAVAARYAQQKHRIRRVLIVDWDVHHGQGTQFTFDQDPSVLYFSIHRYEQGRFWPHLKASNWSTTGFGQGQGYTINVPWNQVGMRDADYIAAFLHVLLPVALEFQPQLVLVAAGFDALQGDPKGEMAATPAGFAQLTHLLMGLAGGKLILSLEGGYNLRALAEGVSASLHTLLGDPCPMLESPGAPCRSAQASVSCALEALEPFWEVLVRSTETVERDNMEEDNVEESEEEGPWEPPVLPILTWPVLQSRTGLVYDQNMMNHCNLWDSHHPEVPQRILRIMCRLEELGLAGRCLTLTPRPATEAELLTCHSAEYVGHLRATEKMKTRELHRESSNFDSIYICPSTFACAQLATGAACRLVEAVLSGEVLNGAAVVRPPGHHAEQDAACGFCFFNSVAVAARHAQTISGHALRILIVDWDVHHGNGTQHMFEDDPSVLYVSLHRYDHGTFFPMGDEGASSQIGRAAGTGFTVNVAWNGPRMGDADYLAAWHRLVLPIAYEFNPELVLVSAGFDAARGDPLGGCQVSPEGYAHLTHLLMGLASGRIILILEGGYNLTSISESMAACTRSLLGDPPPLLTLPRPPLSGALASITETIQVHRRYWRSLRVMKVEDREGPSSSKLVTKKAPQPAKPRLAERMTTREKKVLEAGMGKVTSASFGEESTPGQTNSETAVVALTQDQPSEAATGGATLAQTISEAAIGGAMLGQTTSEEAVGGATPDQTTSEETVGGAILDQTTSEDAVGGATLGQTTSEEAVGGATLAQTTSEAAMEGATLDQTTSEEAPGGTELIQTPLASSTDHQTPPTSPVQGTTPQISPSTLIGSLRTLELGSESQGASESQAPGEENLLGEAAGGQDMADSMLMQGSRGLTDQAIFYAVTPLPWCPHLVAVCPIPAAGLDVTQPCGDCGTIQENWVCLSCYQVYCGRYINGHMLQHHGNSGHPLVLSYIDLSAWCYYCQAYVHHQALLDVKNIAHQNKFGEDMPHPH

HCT-116 [6] = test: Cytotoxicity against human HCT-116 cells assessed as reduction in cell proliferation at 10 uM measured after 48 hrs by MTT assay relative to control; assay type: functional; design: scale not given: the % may be the effect or the level left; method in brief: as §1
[7] = target: T1, Protein deacetylase HDAC6 (Homo sapiens); test: Inhibition of HDAC6 in human HCT-116 cells assessed as increase in alpha-tubulin acetylation at 10 uM measured after 12 to 24 hrs by Western blot analysis relative to control; assay type: cell-based; settings: time 12-24 hrs; method in brief: as §2
[8] = Cytotoxicity against human PBMC cells assessed as reduction in cell viability at 45 uM measured after 24 to 48 hrs by GUAVA easyCyte cytometric method; assay type: cell-based; settings: time 24-48 hrs
Method in brief: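 PBMCs seeded at 1.5 x10^6/mL in complete medium and exposed to 15, 45 or 90 µM test compound, or DMSO vehicle, for 24 h and 48 h. Percentage of viable cells determined by flow cytometry with ViaCount reagent.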

[9] = target: T1, Protein deacetylase HDAC6 (Homo sapiens); test: Inhibition of HDAC6 in human U-937 cells assessed as increase in Hsp90(AcLys294) acetylation at 10 uM measured after 12 to 24 hrs by Western blot analysis; assay type: cell-based; settings: time 12-24 hrs; method in brief: as §2
Histone deacetylase 8 = target: T2, Histone deacetylase 8 (Homo sapiens, UniProt Q9BY41); test: Inhibition of recombinant human HDAC8 using Fluor-de-Lys as substrate measured after 1 hr by fluorescence assay
T2 sequence (Q9BY41 whole entry): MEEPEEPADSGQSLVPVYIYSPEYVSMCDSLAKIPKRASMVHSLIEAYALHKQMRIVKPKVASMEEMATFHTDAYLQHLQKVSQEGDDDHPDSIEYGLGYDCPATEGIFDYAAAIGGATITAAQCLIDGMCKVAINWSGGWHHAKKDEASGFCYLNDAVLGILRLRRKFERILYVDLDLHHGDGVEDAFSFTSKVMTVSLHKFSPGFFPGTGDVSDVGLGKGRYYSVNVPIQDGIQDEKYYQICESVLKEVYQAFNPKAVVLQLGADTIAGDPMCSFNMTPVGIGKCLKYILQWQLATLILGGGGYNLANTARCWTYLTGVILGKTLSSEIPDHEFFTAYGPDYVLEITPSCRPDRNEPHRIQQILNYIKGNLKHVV

[10] = Inhibition of HDAC1/2/3/8 in human U-937 cells assessed as increase in H3K9/14 acetylation at 10 uM measured after 12 to 24 hrs by Western blot analysis; assay type: cell-based; settings: u-937, 10 µM, time 12-24 hrs; method in brief: as §2
[11] = Inhibition of HDAC1/2/3/8 in human HCT-116 cells assessed as increase in H3K9/14 acetylation at 10 uM measured after 12 to 24 hrs by Western blot analysis relative to control; assay type: cell-based; settings: hct-116, 10 µM, time 12-24 hrs; method in brief: as §2
U-937 [12] = test: Cytotoxicity against human U-937 cells assessed as reduction in cell viability measured after 48 hrs by MTT assay; assay type: functional, cell-based; settings: U-937, 48 h
Method in brief: (§3)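 U937 cells grown in RPMI-1640 with 10% FBS, 2 mM L-glutamine and penicillin-streptomycin. 2.5×10^4 cells/well treated in triplicate at 50, 25, 10, 5 and 1 µM for 12, 24 or 48 h. MTT 0.5 mg/ml added for 3 h, plate centrifuged 5 min at 1200 rpm, crystals dissolved in isopropanol, A570 read. IC50 derived from the concentration series.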

HCT-116 [13] = test: Cytotoxicity against human HCT-116 cells assessed as reduction in cell viability measured after 48 hrs by MTT assay; assay type: functional, cell-based; settings: HCT-116, 48 h; method in brief: as §1
U-937 [14] = test: Cytotoxicity against human U-937 cells assessed as reduction in cell proliferation at 50 uM measured after 48 hrs by MTT assay relative to control; assay type: functional; design: scale not given: the % may be the effect or the level left; method in brief: as §3
[15] = target: T1, Protein deacetylase HDAC6 (Homo sapiens); test: Inhibition of HDAC6 in human HCT-116 cells assessed as increase in Hsp90(AcLys294) acetylation at 10 uM measured after 12 to 24 hrs by Western blot analysis; assay type: cell-based; settings: time 12-24 hrs; method in brief: as §2
HCT-116 [16] = test: Cytotoxicity against human HCT-116 cells assessed as reduction in cell viability measured after 12 hrs by MTT assay; assay type: functional, cell-based; settings: HCT-116, 12 h; method in brief: as §1
HCT-116 [17] = test: Cytotoxicity against human HCT-116 cells assessed as reduction in cell proliferation at 25 uM measured after 48 hrs by MTT assay relative to control; assay type: functional; design: scale not given: the % may be the effect or the level left; settings: time 12 hrs, in the assay text read “after 12 hrs” for “after 48 hrs”; method in brief: as §1

- fold change (FC) [5]: > 9
- fold change (FC) [7]: > 9
- inhibition [9]: inactive
- IC50 (Histone deacetylase 8): 0.55 µM
- Kapp (Histone deacetylase 8; human, 1 h): 0.36 µM
- inhibition (INH) [10]: Active
- fold change (FC) [11]: 2
- inhibition [15]: Active
Compound: CCN(CC)Cc1ccc(Cn2c(=O)c(OCc3ccc(C(=O)NO)cc3)c(-c3ccccc3)c3ccccc32)cc1
- Activity (HCT-116 [1]): 50%
- Activity (HCT-116 [2]): Active
- IC50 (HCT-116 [3]): 11.6 µM
- Activity (U-937 [4]): Active
- Activity (HCT-116 [6]): 90%
- Activity [8]: Toxic
- IC50 (U-937 [12]): 40.6 µM
- IC50 (HCT-116 [13]): 3.6 µM
- Activity (U-937 [14]): 60%
- IC50 (HCT-116 [16]): 13.5 µM
- Activity (HCT-116 [17]): 80%
